Test results reported in ChEMBL document CHEMBL4304750, “Novel Anthraquinone Compounds Induce Cancer Cell Death through Paraptosis” (ACS Med Chem Lett, 2019).
Activity calls are given as the source filed them. No cut-off for these calls is given here.

Columns and labels:
[1] = test system: HepG2; assay: Induction of cell vacuole formation in human HepG2 cells at 5 uM incubated for 24 hrs by phase contrast microscopy; format: functional, cell-based
[2] = test system: SMMC-7721; assay: Induction of cell vacuole formation in human SMMC7721cells at 5 uM incubated for 24 hrs by phase contrast microscopy; format: functional, cell-based
[3] = test system: CNE-2; assay: Induction of cell vacuole formation in human CNE2 cells at 5 uM incubated for 24 hrs by phase contrast microscopy; format: functional, cell-based
[4] = test system: CNE; assay: Induction of cell vacuole formation in human CNE1 cells at 5 uM incubated for 24 hrs by phase contrast microscopy; format: functional, cell-based
[5] = test system: SMMC-7721; assay: Antiproliferative activity against human SMMC7721 assessed as reduction in cell viability incubated for 48 hrs by MTT assay; format: functional, cell-based
[6] = test system: CNE; assay: Antiproliferative activity against human CNE1 cells assessed as reduction in cell viability incubated for 48 hrs by MTT assay; format: functional, cell-based
[7] = test system: CNE-2; assay: Antiproliferative activity against human CNE2 cells assessed as reduction in cell viability incubated for 48 hrs by MTT assay; format: functional, cell-based
[8] = test system: HepG2; assay: Antiproliferative activity against human HepG2 cells assessed as reduction in cell viability incubated for 48 hrs by MTT assay; format: functional, cell-based
[9] = test system: SMMC-7721; assay: Induction of cytoplasmic vacuolation in human SMMC7721 cells assessed as vacuolar cell formation and appearance of apoptotic cells at 3 to 10 uM incubated for 48 hrs by phase contrast microscopy; format: functional, cell-based
[10] = test system: SMMC-7721; assay: Induction of apoptosis with PS translocation in human SMMC7721 cells at 3 to 10 uM incubated for 48 hrs by Annexin V-FITC and propidium iodide staining based flow cytometry; format: functional, cell-based
Summary of the method: (§1)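 After 48 h treatment, SMMC-7721 cells were collected, stained with annexin V-FITC plus PI, and analysed by flow cytometry for PS externalization/apoptotic fraction.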

[11] = test system: SMMC-7721; assay: Induction of paraptosis in human SMMC7721 cells assessed as increase in GRP78 expression by Western blot analysis; format: functional, cell-based
[12] = test system: SMMC-7721; assay: Induction of paraptosis in human SMMC7721 cells assessed as increase in LC3-II/LC3-I expression ratio by Western blot analysis; format: functional, cell-based
[13] = test system: SMMC-7721; assay: Decrease in p62 expression level in human SMMC7721 cells by Western blot analysis; format: functional, cell-based
[14] = test system: SMMC-7721; assay: Effect on cleaved caspase 3 level in human SMMC7721 cells at antiproliferative IC60 incubated for 12 to 48 hrs by Western blot analysis; format: functional, cell-based
Summary of the method: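 SMMC-7721 cells were treated 12, 24 and 48 h, with cisplatin as apoptosis positive control. Extracts were immunoblotted for procaspase-3 and cleaved caspase-3, with β-actin as loading control.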

[15] = test system: SMMC-7721; assay: Induction of cell morphological changes in human SMMC7721 cells assessed as change in cell membrane structure at 5 uM incubated for 48 hrs by transmission electron microscopy; format: functional, cell-based
Summary of the method: (§2)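 SMMC-7721 cells incubated 48 h at 5 μM, alongside untreated control cells, then imaged by transmission electron microscopy. ER, mitochondria, Golgi, nucleus, membrane and autophagosomes/apoptotic bodies were inspected.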

[16] = test system: CNE-2; assay: Induction of cell vacuole formation in human CNE2 cells at 3 to 5 uM incubated for 48 hrs by phase contrast microscopy; format: functional, cell-based
[17] = test system: CNE-2; assay: Antiproliferative activity against human CNE2 cells assessed as reduction in cell viability incubated for 48 hrs by CCK-8 assay; format: functional, cell-based
[18] = test system: SMMC-7721; assay: Antiproliferative activity against human SMMC7721 cells assessed as decrease in cell viability incubated for 48 hrs by CCK-8 assay; format: functional, cell-based
Summary of the method: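 SMMC-7721 cells exposed 48 h to 3, 5 or 10 μM, then viability read by CCK-8 assay.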

[19] = test system: SMMC-7721; assay: Induction of cell morphological changes in human SMMC7721 cells assessed as swelling of mitochondria at 5 uM incubated for 48 hrs by transmission electron microscopy; format: functional, cell-based; summary of the method: as §2
[20] = test system: SMMC-7721; assay: Induction of cell morphological changes in human SMMC7721 cells assessed as autophagosome formation at 5 uM incubated for 48 hrs by transmission electron microscopy; format: functional, cell-based; summary of the method: as §2
[21] = test system: HepG2; assay: Antiproliferative activity against human HepG2 cells assessed as reduction in cell viability incubated for 48 hrs by CCK-8 assay; format: functional, cell-based
[22] = test system: SMMC-7721; assay: Induction of endoplasmic reticulum vacuolation in human SMMC7721 cells assessed as nuclei shrank and appearance of vacuoles surrounded by positive ER-specific markers at 3 to 5 uM incubated for 48 hrs by ER-tracker red and Hoechst 33342 staining based laser scanning confocal microscopy; format: functional, cell-based
[23] = test system: SMMC-7721; assay: Induction of endoplasmic reticulum vacuolation in human SMMC7721 cells assessed as increase in vacuole formation and entire ER cytoplasm occupied with vacuole with loss of cell contents at 3 to 5 uM incubated for 48 hrs by ER-tracker red and Hoechst 33342 staining based laser scanning confocal microscopy; format: functional
[24] = test system: SMMC-7721; assay: Induction of endoplasmic reticulum stress in human SMMC7721 cells assessed as increase in GRP78 expression at 3 uM by Western blot analysis; format: functional, cell-based; conditions: TDE = time-dependent effect
[25] = test system: SMMC-7721; assay: Induction of cell morphological changes in human SMMC7721 cells assessed as appearance of small vacuoles in cytoplasm at 5 uM incubated for 48 hrs by transmission electron microscopy; format: functional, cell-based; summary of the method: as §2
[26] = test system: SMMC-7721; assay: Induction of cell morphological changes in human SMMC7721 cells assessed as cell shrinkage at 3 to 10 uM incubated for 48 hrs by HE staining based light microscopy; format: functional
Summary of the method: (§3)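 Haematoxylin-eosin staining of SMMC-7721 cells after 48 h treatment, examined by light microscopy.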

[27] = test system: SMMC-7721; assay: Induction of cell morphological changes in human SMMC7721 cells assessed as nuclear chromatin pyknosis at 3 to 10 uM incubated for 48 hrs by H and E staining based light microscopy; format: functional; summary of the method: as §3
[28] = test system: SMMC-7721; assay: Induction of cell morphological changes in human SMMC7721 cells assessed as appearance of ridges in mitochondria at 5 uM incubated for 48 hrs by transmission electron microscopy; format: functional, cell-based; summary of the method: as §2
[29] = test system: SMMC-7721; assay: Induction of cell morphological changes in human SMMC7721 cells assessed as appearance of concentrated nucleus at 5 uM incubated for 48 hrs by transmission electron microscopy; format: functional, cell-based; summary of the method: as §2
[30] = test system: SMMC-7721; assay: Inhibition of autophagosome formation in human SMMC7721 cells assessed as increase in p62 level at 3 uM incubated for 12 to 48 hrs by Western blot analysis; format: functional, cell-based
[31] = test system: SMMC-7721; assay: Induction of cell cycle arrest in human SMMC7721 cells at 3 to 10 uM incubated for 48 hrs by propidium iodide staining based flow cytometry; format: functional
[32] = test system: SMMC-7721; assay: Antiproliferative activity against human SMMC7721 assessed as reduction in cell viability incubated for 48 hrs by CCK-8 assay; format: functional, cell-based; conditions: SMMC-7721, 48 h
[33] = test system: SMMC-7721; assay: Increase in LC3-II/LC3-I expression ratio in human SMMC7721 cells at 3 uM incubated for 12 to 48 hrs by Western blot analysis; format: functional, cell-based
[34] = test system: SMMC-7721; assay: Induction of cell morphological changes in human SMMC7721 cells assessed as vacuole formation in mitochondria at 5 uM incubated for 48 hrs by transmission electron microscopy; format: functional, cell-based; summary of the method: as §2
[35] = test system: SMMC-7721; assay: Induction of cell morphological changes in human SMMC7721 cells assessed as appearance of large vacuoles in cytoplasm at 5 uM incubated for 48 hrs by transmission electron microscopy; format: functional, cell-based; summary of the method: as §2
[36] = test system: SMMC-7721; assay: Induction of cytoplasmic vacuolation in human SMMC7721 cells assessed as increase in number of vacuoles formation with shrinked volume of vacuoles at 3 to 10 uM incubated for 48 hrs by inverted phase contrast microscopy; format: functional, cell-based
[37] = test system: SMMC-7721; assay: Induction of endoplasmic reticulum vacuolation in human SMMC7721 cells assessed as vacuole derivatization by expansion and swelling of rough ER with vacuoles wrapped in monolayer membranes with loss of ER structure integrity at 5 uM incubated for 48 hrs by transmission electron microscopy; format: functional, cell-based; summary of the method: as §2
[38] = test system: SMMC-7721; assay: Induction of apoptosis in human SMMC7721 cells assessed as viable cells with normal cell membrane at 10 uM incubated for 48 hrs by Annexin V-FITC and propidium iodide staining based flow cytometry; format: functional; summary of the method: as §1
[39] = test system: SMMC-7721; assay: Induction of cell morphological changes in human SMMC7721 cells assessed as appearance of smaller nucleus at 5 uM incubated for 48 hrs by transmission electron microscopy; format: functional, cell-based; summary of the method: as §2
[40] = test system: HepG2; assay: Induction of cell vacuole formation in human HepG2 cells at 3 to 5 uM incubated for 48 hrs by phase contrast microscopy; format: functional, cell-based
[41] = test system: CNE; assay: Induction of cell vacuole formation in human CNE1 cells at 3 to 5 uM incubated for 48 hrs by phase contrast microscopy; format: functional, cell-based
[42] = test system: SMMC-7721; assay: Induction of mitochondrial swelling, vacuoles and ridges disappearance and loss of mitochondrial and golgi apparatus structural integrity in human SMMC7721 cells at 5 uM incubated for 48 hrs by transmission electron microscopy; format: functional, cell-based; summary of the method: as §2
[43] = test system: SMMC-7721; assay: Induction of cell morphological changes in human SMMC7721 cells assessed as cytoplasmic loss at 3 to 10 uM incubated for 48 hrs by H and E staining based light microscopy; format: functional; summary of the method: as §3
[44] = test system: CNE; assay: Antiproliferative activity against human CNE1 cells assessed as reduction in cell viability incubated for 48 hrs by CCK-8 assay; format: functional, cell-based
[45] = test system: SMMC-7721; assay: Induction of cell morphological changes in human SMMC7721 cells assessed as formation of apoptotic bodies at 5 uM incubated for 48 hrs by transmission electron microscopy; format: functional, cell-based; summary of the method: as §2
[46] = test system: SMMC-7721; assay: Induction of cytoplasmic vacuolation in human SMMC7721 cells at 10 uM incubated for 48 hrs by phase contrast microscopy; format: functional, cell-based

SMILES: O=C1c2cccc(OCc3ccccc3)c2C(=O)c2c(OCc3ccccc3)cc(C(=O)N3CCN(CCO)CC3)cc21
- Activity [1]: Active
- Activity [2]: Active
- Activity [3]: Active
- Activity [4]: Active
- inhibition [5]: Active
- inhibition [6]: Active
- inhibition [7]: Active
- inhibition [8]: Active

SMILES: O=C(OCCN1CCCCC1)c1cc(OCc2ccccc2)c2c(c1)C(=O)c1cccc(OCc3ccccc3)c1C2=O
- Activity [1]: Active
- Activity [2]: Active
- Activity [3]: Active
- Activity [4]: Active
- Activity [9]: Active
- inhibition [5]: Active
- Activity [10]: Active
- inhibition [6]: Active
- inhibition [7]: Active
- inhibition [8]: Active

SMILES: O=C(O)c1cc(O)c2c(c1)C(=O)c1cccc(O)c1C2=O
- Activity [11]: inactive
- Activity [12]: inactive
- inhibition [13]: inactive

SMILES: O=C(NCCO)c1cc(OCc2ccccc2)c2c(c1)C(=O)c1cccc(OCc3ccccc3)c1C2=O
- Activity [14]: inactive
- Activity [15]: inactive
- Activity [16]: Active
- inhibition [17]: Active
- inhibition [18]: Dose-dependent effect
- Activity [19]: Active
- Activity [1]: Active
- Activity [20]: inactive
- Activity [2]: Active
- Activity [3]: Active
- inhibition [21]: Active
- Activity [4]: Active
- Activity [11]: Active
- Activity [22]: Active
- Activity [23]: Active
- Activity [24]: Tde
- Activity [25]: Active
- Activity [26]: Active
- Activity [27]: Active
- Activity [28]: inactive
- Activity [29]: Active
- inhibition [30]: Active
- Activity [31]: inactive
- IC50 [32]: 1.5 µM
- Activity [33]: Active
- Activity [10]: inactive
- Activity [34]: Active
- Activity [35]: Active
- Activity [36]: Active
- Activity [37]: Active
- Activity [38]: 22.42%
- Activity [12]: Active
- Activity [39]: Active
- Activity [40]: Active
- Activity [41]: Active
- Activity [42]: Active
- Activity [43]: Active
- inhibition [13]: inactive
- inhibition [44]: Active
- Activity [45]: inactive

SMILES: O=C(O)c1cc(OCc2ccccc2)c2c(c1)C(=O)c1cccc(OCc3ccccc3)c1C2=O
- Activity [11]: Active
- Activity [12]: inactive
- Activity [46]: Active
- inhibition [13]: inactive
